“Also recorded” adds a separate entry of the source.
Legend:
Crk SH2 [1] = assay: FP competition assay: unlabeled peptides vs FAM-DVpYDVPP; format: binding, mouse Crk protein 1 – 118 identical to human CRK protein; settings: 4 nM FAM-labeled phosphorylated peptide, 150 nM Crk SH2, unlabeled competitor peptides; data not shown
How it was run: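 Polarization is read as mP values. For each unlabeled peptide, the concentration giving 50% displacement of the FAM probe is obtained by non-linear regression.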

Crk SH2 [2] = assay: Differential scanning fluorimetry; format: binding, mouse Crk protein 1 – 118 identical to human CRK protein; settings: 10 μM Crk SH2, 10X SYPRO Orange, peptides 0-300 μM, 50 mM HEPES, pH 7.5, 150 mM NaCl; 25 to 95°C at 0.2°C/s; Figure 6B
How it was run: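 Before dye addition, Crk SH2 (10 μM final) is preincubated with peptides, dispensed from DMSO or buffer, for 30 min at room temperature. SYPRO Orange is then added and samples are melted. Tm is taken from the fluorescence curve or its first derivative as the half-unfolded point. ΔTm is the change in Tm on ligand binding. A DMSO series of 0–2% was also run.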

Crk SH2 [3] = assay: Fluorescence polarization; format: mouse Crk protein 1 – 118 identical to human CRK protein; settings: direct binding; various concentrations of FAM-conjugated peptides titrated into 4 nM Crk SH2, 20 mM HEPES pH 7.5, 0.025% Triton X-100; 384-well, 480-nm excitation, 535-nm emission; repeated at least three times; Figure 6A
Crk SH2 vs CrkL SH2 = assay: Comparison of affinity of FAM-DVpYDVPP for Crk SH2 vs CrkL SH2; format: binding, mouse; settings: comparison in words; assay and values not given

Competition of binding of Crk SH2 with FAM-DVpYDVPP (Crk SH2 [1]) | Substance | Shift of thermal unfolding curve / Tm (Crk SH2 [2]) | Increase in FP / polarization (mP) (Crk SH2 [3]) | Relative affinity, Crk SH2 vs CrkL SH2 (Crk SH2 vs CrkL SH2)
much less significantly | DVFDVPP-OH | – | – | –
much less significantly | DVYDVPP | no significant shift in Tm was observed; also recorded: no significant binding | – | –
– | FAM-DVYDVPP | – | no significant increase in FP is observed; also recorded: No polarization is detected | –
– | FAM-DVpYDVPP | – | a significant increase in FP is measured | Crk SH2 showed a higher affinity

Substance | Competition of binding of Crk SH2 with FAM-DVpYDVPP (Crk SH2 [1]) | Shift of thermal unfolding curve / Tm (Crk SH2 [2]) | Increase in FP / polarization (mP) (Crk SH2 [3]) | Relative affinity, Crk SH2 vs CrkL SH2 (Crk SH2 vs CrkL SH2)
DVpYDVPP-OH | effectively competed out | shift to the right; also recorded: unfolding curves shifted | – | –

From publication PMC11542726 (Methods in enzymology, 2024)
